Experimental data pooled from the literature.
Protocols differ between the studies behind these lines.
Target: Serine/threonine-protein kinase 17A (STK17A, Homo sapiens, UniProt Q9UEE5)

SMILES | observed | mode | method | tested at | endpoint | value
O=C1Nc2ccc(Cl)cc2C1=Cc1cc(Cl)c(O)c(Cl)c1 | cell-free assay | – | – | 0.5 µM | remaining signal | 78.9%
CCCOc1ccc([C@H]2[C@H](C(=O)O)[C@@H](c3ccc4c(c3)OCO4)CN2CC(=O)Nc2c(CC)cccc2CC)cc1 | cell-free assay | – | competition with immobilised ligand | 1 µM | remaining binding | 92%
Cc1nn(CC(F)(F)F)cc1Nc1nccc(NCc2ccc(S(N)(=O)=O)cc2)n1 | enzyme activity | inhibitor | radiometric | 1 µM | remaining activity | 103%
Cc1ccc(Nc2nccc(N(C)c3ccc4c(C)n(C)nc4c3)n2)cc1S(N)(=O)=O | cell-free assay | – | – | 10 µM | inhibition | 14%
C[C@@H](c1cccc(C#N)c1)n1cc(Cl)cc(C(N)=O)c1=N | cell-free assay | – | competition with immobilised ligand | 1 µM | remaining binding | 89%
c1cc(CN2CCOCC2)cc(Nc2ncc(C3CC3)c(NCCc3c[nH]cn3)n2)c1 | enzyme activity | inhibitor | radiometric | 1 µM | remaining activity | 50%
CC1CCCN1c1nccc(-c2cnn3ncccc23)n1 (centres unmarked) | binding | – | – | 1 µM | remaining binding | 84%
NS(=O)(=O)c1ccc(CNc2nc(Nc3cccc(CN4CCOCC4)c3)ncc2Br)cc1 | enzyme activity | inhibitor | radiometric | 1 µM | remaining activity | 58%
Cc1noc([C@H]2C[C@@H](c3ccc(C(F)(F)F)cc3)CN(C(=O)N3CCS(=O)(=O)C3)C2)n1 | cell-free assay | – | competition with immobilised ligand | 1 µM | remaining binding | 100%
CCN(CC)CCNC(=O)c1c(C)[nH]c(/C=C2\C(=O)Nc3ccc(F)cc32)c1C | cell-free assay | – | – | 0.5 µM | remaining signal | 26.7%
CCCS(=O)(=O)Nc1ccc(F)c(C(=O)c2c[nH]c3ncc(-c4ccc(Cl)cc4)cc23)c1F | enzyme activity | inhibitor | – | 1 µM | inhibition | < 10%
CN1CC(Oc2cnc(C#N)cc2-c2ccn3nc(NC(=O)C4CC4)cc3c2)C1 | enzyme activity | inhibitor | – | 1 µM | inhibition | 10%
Cc1ccc(NC(=O)c2ccc(CN3CCN(C)CC3)cc2)cc1Nc1nc(-c2cccnc2)cs1 | cell-free assay | – | – | 0.5 µM | remaining signal | 104%
CN1CCc2cc(Nc3ncc(C4CC4)c(NCCCNC(=O)C4CCC4)n3)ccc2C1 | enzyme activity | inhibitor | radiometric | 1 µM | remaining activity | 3%
Nc1ncnc2occ(-c3ccc(NC(=O)Nc4cc(C(F)(F)F)ccc4F)cc3)c12 | cell-free assay | – | – | 20 µM | remaining signal | 55%
C=CC(=O)Nc1cc(Nc2nccc(Nc3cc(Cl)c(F)cc3C(C)(C)O)n2)c(OC)cc1N1CC[C@@H](N(C)C)C1 | enzyme activity | inhibitor | – | 1 µM | inhibition | 1%
Cc1c(NC(=O)c2cc(C(N)=O)nc3cc(F)ccc23)c(C(F)(F)F)nn1Cc1ccc(C#N)cc1 | cell-free assay | – | competition with immobilised ligand | 1 µM | remaining binding | 90%
CNC(=O)c1cc(Oc2ccc(NC(=O)Nc3ccc(Cl)c(C(F)(F)F)c3)cc2)ccn1 | cell-free assay | – | – | 0.3 µM | inhibition | -8%
O=C1CCc2cc(Nc3cc(OC4CCOCC4)c([N+](=O)[O-])cc3Cl)ccc2N1 | cell-free assay | – | competition with immobilised ligand | 1 µM | remaining binding | 95%
Cc1nn(CC(F)(F)F)cc1Nc1ncc(C2CC2)c(NCCc2c[nH]cn2)n1 | enzyme activity | inhibitor | radiometric | 1 µM | remaining activity | 107%
COc1ccc2cc(OCC3(C(=O)O)CN(C(=O)c4ccc(F)cc4)C3)ccc2c1 | cell-free assay | – | competition with immobilised ligand | 1 µM | remaining binding | 81%
COc1cc2ncnc(Nc3ccc(F)c(Cl)c3)c2cc1OCCCN1CCOCC1 | cell-free assay | – | – | 0.5 µM | remaining signal | 96%
CC(=O)C1=C(C)N(c2cccc(C(F)(F)F)c2)C(=O)N[C@@H]1c1ccc(C#N)nc1 | cell-free assay | – | competition with immobilised ligand | 1 µM | remaining binding | 93.7%
O=C(NCCCNc1ccnc(Nc2cccc(NC(=O)N3CCCC3)c2)n1)C1CCC1 | enzyme activity | inhibitor | radiometric | 1 µM | remaining activity | 18%
CS(=O)(=O)N1CCCC(NC(=O)[C@H](CCC2CCCCC2)NC(=O)c2ccc(CNc3ncnc4c3nnn4-c3ccccc3)cc2)C1 (some centres unmarked) | cell-free assay | – | competition with immobilised ligand | 0.1 µM | remaining binding | 100%
Cc1nn(CC(F)(F)F)cc1Nc1ncc(Br)c(NCCCNC(=O)C2CCC2)n1 | enzyme activity | inhibitor | radiometric | 1 µM | remaining activity | 5%
